Assay results from different studies.
Each line is one published result; the experiments were not run side by side.
Target: Casein kinase II subunit alpha (CSNK2A1, Homo sapiens, UniProt P68400)

| Compound | read-out | mode | method | tested at | measurement | value |
| --- | --- | --- | --- | --- | --- | --- |
| Nc1cnc(N2CCc3cc(S(=O)(=O)Nc4c(F)cc(Cl)cc4F)cc(N4CCCC4=O)c32)nc1 | cell-free assay |  | competition with immobilised ligand | 1 µM | remaining binding | 100% |
| CC(C)(C)c1nc(-c2cccc(NS(=O)(=O)c3c(F)cccc3F)c2F)c(-c2ccnc(N)n2)s1 | enzyme activity | inhibitor | radiometric | 1 µM | remaining activity | 85% |
| C[C@@H]1CN(c2cc(-c3nn(C)c4ccc(OC5(C)CC5)cc34)ncn2)C[C@H](C)O1 | cell-free assay |  | competition with immobilised ligand | 1 µM | remaining binding | 76% |
| CCN(CC)CCNC(=O)c1c(C)[nH]c(/C=C2\C(=O)Nc3ccc(F)cc32)c1C | enzyme activity | inhibitor |  | 0.3 µM | inhibition | -7% |
| COc1cc(Nc2cnc(C#N)c(O[C@H](C)CN(C)C)n2)ncc1-c1cnn(C)c1 | enzyme activity | inhibitor | radiometric | 1 µM | remaining activity | 110% |
| O=C1Nc2ccc(Cl)cc2C1=Cc1cc(Cl)c(O)c(Cl)c1 | cell-free assay |  |  | 0.5 µM | remaining signal | 26.5% |
| Cn1c2c(Cl)c(Cl)ccc2c2cc[nH]c(=O)c21 | thermal stability |  | DSF | 10 µM | ΔTm | 1.3 °C |
| C[C@H](NC(=O)c1cnc2n1[C@](C)(Cc1ccc(C#N)cc1)C(=O)N2c1cc(Cl)c(F)c(Cl)c1)C(=O)NC1(c2ccccn2)CC1 | cell-free assay |  | competition with immobilised ligand | 1 µM | remaining binding | 81% |
| COc1cc(/C=C/C(=O)CC(=O)/C=C/c2ccc(O)c(OC)c2)ccc1O | enzyme activity | inhibitor |  | 1 µM | activity vs control | 106% |
| Cn1c2c(c3ccc(Cl)c(Cl)c31)C(C#N)C1(CCOCC1)NC2=O (stereo not shown) | thermal stability |  | DSF | 10 µM | ΔTm | 2.1 °C |
| NS(=O)(=O)c1cc(NC(=O)Cc2ccccc2)ccc1Oc1cccc(Cl)c1 | cell-free assay |  | competition with immobilised ligand | 1 µM | remaining binding | 96% |
| CCC1(CC)NC(=O)c2c(c3ccc(Cl)c(Cl)c3n2C)C1C#N (stereo not shown) | thermal stability |  | DSF | 10 µM | ΔTm | 0 °C |
| O=C(N1CCS(=O)(=O)CC1)N1C[C@H](c2ccc(OC(F)(F)F)cc2)C[C@H](c2nc(C3CC3)no2)C1 | cell-free assay |  | competition with immobilised ligand | 1 µM | remaining binding | 100% |
| CC(C)(C)C(=O)c1sc(NC2CCCCC2)nc1N | enzyme activity | inhibitor |  | 10 µM | remaining activity | 118% |
| Cc1ccc(C(=O)Nc2ccc(CN3CCN(C)CC3)c(C(F)(F)F)c2)cc1C#Cc1cnc2cccnn12 | enzyme activity | inhibitor |  | 23.5 nM | remaining activity | 98% |
| O=C(O)c1cc(-c2ccc(C3CCNCC3)cc2)c2ccc(-c3ccc(C(F)(F)F)cc3)cc2c1 | cell-free assay |  | competition with immobilised ligand | 1 µM | remaining binding | 100% |

| Compound | read-out | mode | method | tested at | measurement | value |
| --- | --- | --- | --- | --- | --- | --- |
| C[S+]([O-])c1ccc(-c2nc(-c3ccncc3)c(-c3ccc(F)cc3)[nH]2)cc1 (stereo not shown) | cell-free assay |  |  | 0.5 µM | remaining signal | 86.2% |
| O=C(Nc1cnn(-c2csc(C(=O)NC3COC3)c2)c1)Nc1c(F)cccc1Cl | enzyme activity | inhibitor |  | 5 µM | remaining activity | 90.5% |
| Cc1ccc(Nc2nccc(N(C)c3ccc4c(C)n(C)nc4c3)n2)cc1S(N)(=O)=O | enzyme activity | inhibitor |  | 10 µM | inhibition | -7% |
| Cn1c2c(c3ccccc31)C(C#N)C(C)(C)NC2=O (stereo not shown) | thermal stability |  | DSF | 10 µM | ΔTm | 0.8 °C |
| O=C1CCc2cc(Nc3cc(OC4CCOCC4)c([N+](=O)[O-])cc3Cl)ccc2N1 | cell-free assay |  | competition with immobilised ligand | 1 µM | remaining binding | 84% |
| Cc1cnc(NC2CCOCC2)nc1-n1cnc(C(=O)NC(CN)c2cc(F)cc(Cl)c2)c1 (stereo not shown) | enzyme activity | inhibitor | radiometric | 1 µM | remaining activity | 106% |
| FC(F)c1nc2ccccc2n1-c1nc(N2CCOCC2)nc(N2CCOCC2)n1 | enzyme activity | inhibitor |  | 10 µM | remaining activity | 54% |
| COc1cc2ncnc(Nc3ccc(Oc4ccccc4)c(C)c3C)c2cc1OC | enzyme activity | inhibitor |  | 1 µM | inhibition | 5% |
| O=C1NC(=O)c2cc(Nc3ccc(F)cc3)c(Nc3ccc(F)cc3)cc21 | cell-free assay | inhibitor |  | 0.5 µM | remaining signal | 95.7% |
| Cc1ccc(NC(=O)c2ccc(C)c(C(F)(F)F)c2)cc1C#Cc1nn(C2CCC(O)CC2)c2ncnc(N)c12 (stereo not shown) | cell-free assay | inhibitor |  | 10 µM | remaining signal | 105% |
| CN([C@@H]1CCc2c(CC(=O)O)c3ccccc3n2C1)S(=O)(=O)c1ccc(F)cc1 | cell-free assay |  | competition with immobilised ligand | 1 µM | remaining binding | 82% |
| Nc1ncnc2occ(-c3ccc(NC(=O)Nc4cc(C(F)(F)F)ccc4F)cc3)c12 | enzyme activity | inhibitor |  | 20 µM | remaining activity | 63% |
| Cc1cc(NC(=O)c2cccc3cc(-c4cccc5[nH]nc(N)c45)ccc23)ccc1F | enzyme activity | inhibitor |  | 0.1 µM | activity vs control | 109% |
| Cn1c(=O)n(-c2ccc(C(C)(C)C#N)cc2)c2c3cc(-c4cnc5ccccc5c4)ccc3ncc21 | enzyme activity | inhibitor |  | 10 µM | remaining activity | 79% |
| Nc1nc(NC2CCCCC2)sc1C(=O)c1ccccc1 | enzyme activity | inhibitor |  | 10 µM | remaining activity | 114% |
